Results: PMC5338039 (Biochemistry, 2017)
“Also recorded” adds a separate entry of the source.

How the values were obtained:
Type in all cases: cell-based
[1] = molecular target: GPR55 K2.60A (Homo sapiens, UniProt Q9Y2T6, K80A); test: SRE luciferase assay, K2.60A mutant
In short: (§1)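 HA-tagged human GPR55 (WT or sequence-confirmed site-directed mutant, pcDNA3) co-transfected by lipofection with pGL4.33 luc2P/SRE reporter into HEK293 cells; 60,000 cells/well, switched to 1% FBS/DMEM after 5 h, overnight. Agonist test compounds (10 mM DMSO stocks) added for 5 h in serum-free DMEM, 37°C. Cells lysed 10 min at room temperature, luciferin injected, luminescence read immediately (RLU). EC50 from sigmoidal nonlinear regression.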

[2] = molecular target: GPR55 E3.29A (Homo sapiens, UniProt Q9Y2T6, E98A); test: SRE luciferase assay, E3.29A mutant; conditions: E3.29A
Chain of GPR55 E3.29A (Q9Y2T6 whole entry E98A): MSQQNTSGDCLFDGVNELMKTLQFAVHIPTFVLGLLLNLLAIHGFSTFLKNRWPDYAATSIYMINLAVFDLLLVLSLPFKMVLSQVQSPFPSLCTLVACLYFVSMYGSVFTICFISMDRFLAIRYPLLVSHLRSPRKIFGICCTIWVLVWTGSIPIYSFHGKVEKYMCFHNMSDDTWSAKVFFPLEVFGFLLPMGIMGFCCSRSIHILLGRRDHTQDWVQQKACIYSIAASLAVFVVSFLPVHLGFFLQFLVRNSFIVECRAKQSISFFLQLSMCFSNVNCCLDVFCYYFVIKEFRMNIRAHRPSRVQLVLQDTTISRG
In short: as §1

[3] = molecular target: GPR55 Q7.36N (Homo sapiens, UniProt Q9Y2T6, Q271N); test: SRE luciferase assay, Q7.36N mutant; conditions: Q7.36N
Chain of GPR55 Q7.36N (Q9Y2T6 whole entry Q271N): as the sequence (Q9Y2T6 whole entry E98A) above, with A98E, Q271N counted along it
In short: as §1

[4] = molecular target: GPR55 Q7.36A (Homo sapiens, UniProt Q9Y2T6, Q271A); test: SRE luciferase assay, Q7.36A mutant; conditions: Q7.36A
Chain of GPR55 Q7.36A (Q9Y2T6 whole entry Q271A): as the sequence (Q9Y2T6 whole entry E98A) above, with A98E, Q271A counted along it
In short: as §1

[5] = molecular target: GPR55 F6.55L (Homo sapiens, UniProt Q9Y2T6, F246L); test: SRE luciferase assay, F6.55L mutant; conditions: F6.55L
Chain of GPR55 F6.55L (Q9Y2T6 whole entry F246L): as the sequence (Q9Y2T6 whole entry E98A) above, with A98E, F246L counted along it
In short: as §1

[6] = molecular target: GPR55 F6.48A (Homo sapiens, UniProt Q9Y2T6, F239A); test: SRE luciferase assay, F6.48A mutant; conditions: F6.48A
Chain of GPR55 F6.48A (Q9Y2T6 whole entry F239A): as the sequence (Q9Y2T6 whole entry E98A) above, with A98E, F239A counted along it
In short: as §1

[7] = molecular target: GPR55 M3.36A (Homo sapiens, UniProt Q9Y2T6, M105A); test: SRE luciferase assay, M3.36A mutant; conditions: M3.36A
Chain of GPR55 M3.36A (Q9Y2T6 whole entry M105A): as the sequence (Q9Y2T6 whole entry E98A) above, with A98E, M105A counted along it
In short: as §1

[8] = molecular target: GPR55 H(170)F (Homo sapiens, UniProt Q9Y2T6, H170F); test: SRE luciferase assay, H; conditions: H(170)F
Chain of GPR55 H(170)F (Q9Y2T6 whole entry H170F): as the sequence (Q9Y2T6 whole entry E98A) above, with A98E, H170F counted along it
In short: as §1

[9] = molecular target: GPR55 F6.55A (Homo sapiens, UniProt Q9Y2T6, F246A); test: SRE luciferase assay, F6.55A mutant; conditions: F6.55A
Chain of GPR55 F6.55A (Q9Y2T6 whole entry F246A): as the sequence (Q9Y2T6 whole entry E98A) above, with A98E, F246A counted along it
In short: as §1

[10] = molecular target: GPR55 C(260)A (Homo sapiens, UniProt Q9Y2T6, C260A); test: SRE luciferase assay, C; conditions: C(260)A
Chain of GPR55 C(260)A (Q9Y2T6 whole entry C260A): as the sequence (Q9Y2T6 whole entry E98A) above, with A98E, C260A counted along it
In short: as §1

[11] = molecular target: GPR55 Q6.58M (Homo sapiens, UniProt Q9Y2T6, Q249M); test: SRE luciferase assay, Q6.58M mutant; conditions: Q6.58M
Chain of GPR55 Q6.58M (Q9Y2T6 whole entry Q249M): as the sequence (Q9Y2T6 whole entry E98A) above, with A98E, Q249M counted along it
In short: as §1

[12] = molecular target: GPR55 Y3.32F (Homo sapiens, UniProt Q9Y2T6, Y101F); test: SRE luciferase assay, Y3.32F mutant; conditions: Y3.32F
Chain of GPR55 Y3.32F (Q9Y2T6 whole entry Y101F): as the sequence (Q9Y2T6 whole entry E98A) above, with A98E, Y101F counted along it
In short: as §1

[13] = molecular target: GPR55 Y3.32L (Homo sapiens, UniProt Q9Y2T6, Y101L); test: SRE luciferase assay, Y3.32L mutant; conditions: Y3.32L
Chain of GPR55 Y3.32L (Q9Y2T6 whole entry Y101L): as the sequence (Q9Y2T6 whole entry E98A) above, with A98E, Y101L counted along it
In short: as §1

[14] = molecular target: GPR55 C(10)A (Homo sapiens, UniProt Q9Y2T6, C10A); test: SRE luciferase assay, C; conditions: C(10)A
Chain of GPR55 C(10)A (Q9Y2T6 whole entry C10A): as the sequence (Q9Y2T6 whole entry E98A) above, with C10A, A98E counted along it
In short: as §1

[15] = molecular target: GPR55 E3.29L (Homo sapiens, UniProt Q9Y2T6, E98L); test: SRE luciferase assay, E3.29L mutant; conditions: E3.29L
Chain of GPR55 E3.29L (Q9Y2T6 whole entry E98L): as the sequence (Q9Y2T6 whole entry E98A) above, with A98L counted along it
In short: as §1

Chain of GPR55 K2.60A (Q9Y2T6 whole entry K80A): as the sequence (Q9Y2T6 whole entry E98A) above, with K80A, A98E counted along it

l-α-lysophosphatidylinositol [LPI]
SRE response compared with WT (in words) [1]: did not show any LPI-induced responses; also recorded: loss of function
SRE response compared with WT (in words) [2]: slight response at high concentrations of LPI; also recorded: loss of function
SRE response compared with WT (in words) [3]: little to no effect
SRE response compared with WT (in words) [4]: little to no effect
SRE response compared with WT (in words) [5]: little to no effect
SRE response compared with WT (in words) [6]: right shifted curves; also recorded: reduces LPI's ability to signal
SRE response compared with WT (in words) [7]: right shifted curves; also recorded: reduces LPI's ability to signal
SRE response compared with WT (in words) [8]: right shifted curves; also recorded: reduced signaling
SRE response compared with WT (in words) [9]: little to no effect
SRE response compared with WT (in words) [10]: right shifted curves
SRE response compared with WT (in words) [11]: little to no effect; also recorded: essentially no effect
SRE response compared with WT (in words) [12]: right shifted curves; also recorded: reduced signaling
SRE response compared with WT (in words) [13]: right shifted curves; also recorded: reduced signaling
SRE response compared with WT (in words) [14]: right shifted curves
SRE response compared with WT (in words) [15]: slight response at high concentrations of LPI
